Data reported in ChEMBL document CHEMBL1122366, “Potential antiatherosclerotic agents. 3. Substituted benzoic and non benzoic acid analogues of cetaben” (1983).

What was measured:
[1] = target: T1, Sterol O-acyltransferase 1 (Rattus norvegicus) (UniProt O70536); test: In vitro inhibition of acyl coenzyme A:cholesterol acyltransferase; set-up: concentration or dose not given beside the values; conditions: concentration not given here
T1 sequence (whole entry): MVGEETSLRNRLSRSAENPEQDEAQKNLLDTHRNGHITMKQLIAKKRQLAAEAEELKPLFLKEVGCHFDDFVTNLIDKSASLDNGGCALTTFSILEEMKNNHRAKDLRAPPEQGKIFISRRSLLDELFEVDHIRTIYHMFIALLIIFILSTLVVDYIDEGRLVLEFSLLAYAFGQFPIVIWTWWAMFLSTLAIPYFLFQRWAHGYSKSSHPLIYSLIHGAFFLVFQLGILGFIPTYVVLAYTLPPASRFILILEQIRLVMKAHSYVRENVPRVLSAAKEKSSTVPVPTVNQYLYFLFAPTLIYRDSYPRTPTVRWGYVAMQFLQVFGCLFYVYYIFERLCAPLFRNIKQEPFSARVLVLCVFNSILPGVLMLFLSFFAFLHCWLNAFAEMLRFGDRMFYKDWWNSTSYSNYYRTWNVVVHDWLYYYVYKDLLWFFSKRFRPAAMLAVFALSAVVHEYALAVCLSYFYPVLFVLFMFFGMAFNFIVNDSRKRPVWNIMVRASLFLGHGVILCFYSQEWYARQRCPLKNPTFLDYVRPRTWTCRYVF
How it was run: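 Enzyme fatty acyl-CoA:cholesterol acyltransferase (ACAT), assayed in vitro at a single drug concentration of 5.2 μg/mL. The value is the mean percent inhibition of enzyme activity.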

[2] = test system: Rattus norvegicus; test: In vivo sterol lowering activity when dosed as 0.03 % of the diet; type: functional
How it was run: (§1)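 Normal rats were dosed in the diet. Serum sterol and triglyceride levels were measured and expressed as the mean percent of control values. Significance versus control was reported at p < 0.05, 0.01 and 0.001.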

[3] = test system: Rattus norvegicus; test: In vivo sterol lowering activity when dosed as 0.01 % of the diet; type: functional; how it was run: as §1
[4] = test system: Rattus norvegicus; test: In vivo triglyceride lowering activity when dosed as 0.025 % of the diet
[5] = test system: Rattus norvegicus; test: In vivo triglyceride lowering activity when dosed at 0.03 % of the diet; type: functional; how it was run: as §1
[6] = test system: Rattus norvegicus; test: In vivo triglyceride lowering activity dosed at 0.10 % of the diet.; type: functional; how it was run: as §1
[7] = test system: Rattus norvegicus; test: In vivo sterol lowering activity at dose of 0.10 % of the diet; type: functional; how it was run: as §1
[8] = test system: Rattus norvegicus; test: In vivo triglyceride lowering activity when dosed as 0.01 % of the diet; type: functional; how it was run: as §1
[9] = test system: Rattus norvegicus; test: In vivo triglyceride lowering activity when dosed at 0.05 % of the diet

SMILES | inhibition [1] | serum sterol level, percent of control [2] | serum sterol level, % of control [3] | Diet [4] | serum triglyceride level, percent of control [5] | serum triglyceride, percent of control [6] | serum sterol level, percent of control [7] | serum triglyceride level, percent of control [8] | Diet [5] | Diet [9]
CCCCCCCCCCCCCCCCNc1ccc(C(=O)CCC(=O)O)cc1 | 16% | 100% | 116% | <82% | <72% | <66% | 109% | – | – | –
CCCCCCCCCCCCCCCCNc1ccc(C(=O)NN)cc1 | < 24% | 105% | 110% | – | 84% | 84% | 116% | 108% | – | –
CCCCCCCCCCCCCCCCNc1ncc(C(=O)O)cn1 | < 21% | 108% | 108% | – | 94% | 93% | 114% | 89% | – | –
CCCCCCCCCCCCCCCCNc1ccc(CCC(=O)O)cc1 | 50% | <80% | 88% | – | <50% | <37% | 92% | <59% | – | –
CCCCCCCCCCCCCCCCNc1ccc(C(=O)OCC(=O)O)cc1 | 45% | 88% | 87% | – | 91% | <65% | <83% | 76% | – | –
CCCCCCCCCCCCCCCCNc1ccc(C2SCCCS2)cc1 | 9% | 92% | 102% | – | 114% | 91% | 93% | 105% | – | –
CCCCCCCCCCCCCCCCNc1ccc(C(=O)Oc2ccc(C(=O)O)cc2)cc1 | < 18% | 95% | 105% | – | 81% | 109% | 93% | 98% | – | –
CCCCCCCCCCCCCCCCNc1ccc(CCC(=O)OCC)cc1 | 7% | 89% | 89% | – | 88% | <45% | 84% | 96% | – | –
CCCCCCCCCCCCCCCCNc1ccc(C=O)cc1 | < 30% | 92% | 91% | – | <64% | <53% | <85% | <66% | – | –
CCCCCCCCCCCCCCCCNc1ccc(C(C)(C)C(=O)O)cc1 | < 27% | 111% | 93% | – | 121% | 116% | 107% | 109% | – | –
CCCCCCCCCCCCCCCCNc1ccc(C(=O)OCC)c(C(=O)OCC)c1 | < 37% | 99% | 98% | – | 93% | <72% | 90% | 86% | – | –
CCCCCCCCCCCCCCCCNc1ccc(C(=O)OC2COC(c3ccccc3)OC2)cc1 (stereo unspecified) | 0% | 91% | 95% | – | – | 78% | 99% | 103% | 68% | –
CCCCCCCCCCCCCCCCNc1ccc(C(=O)O)c(OC)c1 | – | 105% | 104% | – | – | 77% | 98% | 75% | – | <66%
CCCCCCCCCCCCCCCCNc1ccc(C(=O)CS(C)(=O)=O)cc1 | 0% | 97% | 98% | – | 112% | 110% | 100% | 88% | – | –
CCCCCCCCCCCCCCCCNc1ccc(C2OCCO2)cc1 | 0% | <77% | <85% | – | 82% | <47% | <71% | 100% | – | –
CCCCCCCCCCCCCCCCNc1ccc(C(=O)C(C)C(=O)OCC)cc1 (stereo unspecified) | 21% | 87% | 100% | – | 88% | <66% | <73% | 87% | – | –
CCCCCCCCCCCCCCCCN(C(C)=O)c1ccc(C(OC(C)=O)C(N)=O)cc1 (stereo unspecified) | < 40% | 111% | 109% | – | 86% | 89% | 110% | 93% | – | –
CCCCCCCCCCCCCCCCNc1ccc(C(=O)OCC(=O)OC)cc1 | < 24% | <76% | 84% | – | 72% | 74% | <71% | 79% | – | –
CCCCCCCCCCCCCCCCNc1ccc(C(=O)NCC(=O)O)cc1 | < 64% | 87% | <77% | – | <70% | <48% | <77% | 76% | – | –
CCCCCCCCCCCCCCCCNc1ccc(C(C)=O)cc1 | 14% | 119% | 129% | – | 88% | 78% | 98% | 84% | – | –
CCCCCCCCCCCCCCCCNc1ccc(C(=O)COC)cc1 | < 47% | 88% | 88% | – | 85% | <65% | 91% | 77% | – | –
